The test system of one assay is MDA-MB-231. In words: Antiproliferative activity against human MDA-MB-231 cells after 72 hrs by MTT assay. Conditions: MDA-MB-231, 72 h. The assay is classed as functional, cell-based. Put shortly:
(§1)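 RPMI-1640 with 10% fetal calf serum, 37 °C, 5% CO₂, 95% humidity. Cells seeded at 5.0 × 10³/well and grown 24 h, then exposed 72 h to a range of compound concentrations. MTT (5 mg/ml solution) added for a further 4 h at 37 °C. Formazan crystals dissolved and absorbance read at 570 nm. Each compound tested three times per cell line. IC50 reported as mean ± SD of three independent experiments.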
On the technique in general: Formazan colour is commonly taken as a measure of viable cells.

The subject of a further assay is BGC-823. In words: Antiproliferative activity against human BGC823 cells after 72 hrs by MTT assay. The assay is classed as functional, cell-based. The settings on record: BGC-823, 72 h. Put shortly:
as §1

A further assay deals with SMMC-7721. As to the kind of experiment: Antiproliferative activity against human SMMC7721 cells after 72 hrs by MTT assay. The assay is classed as functional, cell-based. Conditions: SMMC-7721, 72 h. Put shortly:
as §1

For assay [1], the target named is T1, RAF proto-oncogene serine/threonine-protein kinase (Homo sapiens, UniProt P04049). In words: Inhibition of C-Raf kinase-mediated phosphorylation of Mek using [33P]gammaATP after 20 mins by scintillation counting. An outline of the steps:
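The reaction was started with [γ-³³P]ATP (about 500 cpm/pmol) and run 20 min at 30 °C. It was then spotted onto a phosphocellulose mat, washed in 1% phosphoric acid, and counted by scintillation.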

The nature of assay [2]: Inhibition of Abl at 10 uM.
Assay [3] deals with RAC-alpha serine/threonine-protein kinase (Homo sapiens) (UniProt P31749). In words: Inhibition of AKT1 at 10 uM.
The target of assay [4] is Mast/stem cell growth factor receptor Kit (Homo sapiens) (UniProt P10721). As to the kind of experiment: Inhibition of c-KIT at 10 uM.
The target in assay [5] is Hepatocyte growth factor receptor (Homo sapiens) (UniProt P08581). As to the kind of experiment: Inhibition of c-MET at 10 uM.
Assay [6] has as its target T1, RAF proto-oncogene serine/threonine-protein kinase. As to the kind of experiment: Inhibition of c-Raf at 10 uM.
Assay [7] addresses Cyclin-dependent kinase 2 (Homo sapiens) (UniProt P24941). In words: Inhibition of CDK2 at 10 uM.
For assay [8], the target named is Receptor-type tyrosine-protein kinase FLT3 (Homo sapiens) (UniProt P36888). As to the kind of experiment: Inhibition of FLT3 at 10 uM.
In assay [9] the target is Macrophage colony-stimulating factor 1 receptor (Homo sapiens) (UniProt P07333). As to the kind of experiment: Inhibition of FMS at 10 uM.
Assay [10] deals with Tyrosine-protein kinase Fyn (Homo sapiens) (UniProt P06241). In words: Inhibition of FYN at 10 uM.
In assay [11] the target is Fibroblast growth factor receptor 1 (Homo sapiens) (UniProt P11362). As to the kind of experiment: Inhibition of FGFR1 at 10 uM.
Assay [12] deals with Inhibitor of nuclear factor kappa-B kinase subunit beta (Homo sapiens) (UniProt O14920). In words: Inhibition of IKKbeta at 10 uM.
Assay [13] addresses Tyrosine-protein kinase JAK2 (Homo sapiens) (UniProt O60674). As to the kind of experiment: Inhibition of JAK2 at 10 uM.
The target in assay [14] is Platelet-derived growth factor receptor alpha (Homo sapiens) (UniProt P16234). As to the kind of experiment: Inhibition of PDGFRalpha at 10 uM.
The target of assay [15] is Focal adhesion kinase 1 (Homo sapiens) (UniProt Q05397). As to the kind of experiment: Inhibition of PTK2 at 10 uM.
Assay [16] in a line: Inhibition of PKA at 10 uM.
Assay [17] deals with Serine/threonine-protein kinase PLK1 (Homo sapiens) (UniProt P53350). In words: Inhibition of PLK1 at 10 uM.
In assay [18] the target is Vascular endothelial growth factor receptor 2 (Homo sapiens) (UniProt P35968). In words: Inhibition of KDR at 10 uM.
Assay [19] concerns the target Tyrosine-protein kinase SYK (Homo sapiens) (UniProt P43405). In words: Inhibition of SYK at 10 uM.
Assay [20] has as its target Angiopoietin-1 receptor (Homo sapiens) (UniProt Q02763). In words: Inhibition of TIE2 at 10 uM.
For assay [21], the target named is Vascular endothelial growth factor receptor 2 (Homo sapiens) (UniProt P35968). As to the kind of experiment: Inhibition of VEGFR2 at 10 uM.

The values that follow come from ChEMBL document CHEMBL2046400, “Design, synthesis and antitumor activities of novel bis-aryl ureas derivatives as Raf kinase inhibitors” (Bioorg Med Chem, 2012).

Structures are written as SMILES.

T1 sequence (P04049 whole entry): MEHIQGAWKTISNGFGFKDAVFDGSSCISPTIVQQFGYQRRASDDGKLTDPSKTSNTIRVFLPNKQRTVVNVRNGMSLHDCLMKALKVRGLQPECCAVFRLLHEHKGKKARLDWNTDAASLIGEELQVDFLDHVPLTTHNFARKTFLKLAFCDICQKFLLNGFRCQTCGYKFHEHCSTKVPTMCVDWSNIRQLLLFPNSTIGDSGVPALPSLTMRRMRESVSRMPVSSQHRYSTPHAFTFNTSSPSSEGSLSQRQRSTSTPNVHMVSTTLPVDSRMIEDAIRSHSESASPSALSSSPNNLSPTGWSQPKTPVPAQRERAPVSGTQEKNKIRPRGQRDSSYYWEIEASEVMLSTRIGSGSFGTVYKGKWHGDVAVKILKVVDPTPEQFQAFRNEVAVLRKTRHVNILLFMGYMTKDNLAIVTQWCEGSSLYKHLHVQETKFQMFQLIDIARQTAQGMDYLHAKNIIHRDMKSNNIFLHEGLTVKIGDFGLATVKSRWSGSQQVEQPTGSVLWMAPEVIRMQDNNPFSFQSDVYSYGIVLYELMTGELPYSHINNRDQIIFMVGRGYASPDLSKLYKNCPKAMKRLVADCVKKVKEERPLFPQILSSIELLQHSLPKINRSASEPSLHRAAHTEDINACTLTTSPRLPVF
Chain of Vascular endothelial growth factor receptor 2 (Homo sapiens) (P35968 whole entry): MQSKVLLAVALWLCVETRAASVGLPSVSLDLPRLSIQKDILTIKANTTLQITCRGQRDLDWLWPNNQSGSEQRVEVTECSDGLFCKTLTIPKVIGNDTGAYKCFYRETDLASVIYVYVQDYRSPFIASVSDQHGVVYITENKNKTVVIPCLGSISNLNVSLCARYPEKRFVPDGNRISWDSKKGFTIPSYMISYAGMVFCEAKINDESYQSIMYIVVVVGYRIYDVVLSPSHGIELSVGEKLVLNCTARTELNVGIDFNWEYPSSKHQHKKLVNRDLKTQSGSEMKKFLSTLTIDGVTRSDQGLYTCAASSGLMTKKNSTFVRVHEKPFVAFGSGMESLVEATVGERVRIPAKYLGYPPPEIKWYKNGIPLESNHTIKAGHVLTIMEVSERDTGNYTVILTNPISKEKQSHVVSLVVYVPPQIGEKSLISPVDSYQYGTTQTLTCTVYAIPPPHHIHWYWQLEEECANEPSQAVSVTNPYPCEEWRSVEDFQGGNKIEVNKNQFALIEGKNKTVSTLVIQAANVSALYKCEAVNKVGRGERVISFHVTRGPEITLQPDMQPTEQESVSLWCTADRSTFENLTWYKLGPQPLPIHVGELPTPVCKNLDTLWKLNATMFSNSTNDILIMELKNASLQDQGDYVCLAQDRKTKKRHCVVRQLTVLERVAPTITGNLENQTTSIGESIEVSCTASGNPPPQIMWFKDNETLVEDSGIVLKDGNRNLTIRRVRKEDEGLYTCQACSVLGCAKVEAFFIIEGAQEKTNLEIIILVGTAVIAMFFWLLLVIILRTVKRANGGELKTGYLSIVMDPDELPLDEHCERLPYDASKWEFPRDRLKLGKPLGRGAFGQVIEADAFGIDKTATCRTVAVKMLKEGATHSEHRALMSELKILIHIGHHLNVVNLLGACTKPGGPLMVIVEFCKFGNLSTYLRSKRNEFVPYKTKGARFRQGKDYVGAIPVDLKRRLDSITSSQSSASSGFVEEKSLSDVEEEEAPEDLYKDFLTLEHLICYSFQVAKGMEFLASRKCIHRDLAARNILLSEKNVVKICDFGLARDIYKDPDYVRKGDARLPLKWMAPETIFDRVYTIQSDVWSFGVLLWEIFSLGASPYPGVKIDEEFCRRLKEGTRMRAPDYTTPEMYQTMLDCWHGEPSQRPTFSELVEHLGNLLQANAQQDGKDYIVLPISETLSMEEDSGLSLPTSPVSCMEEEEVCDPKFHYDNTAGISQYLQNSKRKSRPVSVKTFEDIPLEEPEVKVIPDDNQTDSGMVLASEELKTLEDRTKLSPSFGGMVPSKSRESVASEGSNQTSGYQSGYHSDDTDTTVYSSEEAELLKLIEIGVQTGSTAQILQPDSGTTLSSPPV
Chain of Tyrosine-protein kinase JAK2 (Homo sapiens) (O60674 whole entry): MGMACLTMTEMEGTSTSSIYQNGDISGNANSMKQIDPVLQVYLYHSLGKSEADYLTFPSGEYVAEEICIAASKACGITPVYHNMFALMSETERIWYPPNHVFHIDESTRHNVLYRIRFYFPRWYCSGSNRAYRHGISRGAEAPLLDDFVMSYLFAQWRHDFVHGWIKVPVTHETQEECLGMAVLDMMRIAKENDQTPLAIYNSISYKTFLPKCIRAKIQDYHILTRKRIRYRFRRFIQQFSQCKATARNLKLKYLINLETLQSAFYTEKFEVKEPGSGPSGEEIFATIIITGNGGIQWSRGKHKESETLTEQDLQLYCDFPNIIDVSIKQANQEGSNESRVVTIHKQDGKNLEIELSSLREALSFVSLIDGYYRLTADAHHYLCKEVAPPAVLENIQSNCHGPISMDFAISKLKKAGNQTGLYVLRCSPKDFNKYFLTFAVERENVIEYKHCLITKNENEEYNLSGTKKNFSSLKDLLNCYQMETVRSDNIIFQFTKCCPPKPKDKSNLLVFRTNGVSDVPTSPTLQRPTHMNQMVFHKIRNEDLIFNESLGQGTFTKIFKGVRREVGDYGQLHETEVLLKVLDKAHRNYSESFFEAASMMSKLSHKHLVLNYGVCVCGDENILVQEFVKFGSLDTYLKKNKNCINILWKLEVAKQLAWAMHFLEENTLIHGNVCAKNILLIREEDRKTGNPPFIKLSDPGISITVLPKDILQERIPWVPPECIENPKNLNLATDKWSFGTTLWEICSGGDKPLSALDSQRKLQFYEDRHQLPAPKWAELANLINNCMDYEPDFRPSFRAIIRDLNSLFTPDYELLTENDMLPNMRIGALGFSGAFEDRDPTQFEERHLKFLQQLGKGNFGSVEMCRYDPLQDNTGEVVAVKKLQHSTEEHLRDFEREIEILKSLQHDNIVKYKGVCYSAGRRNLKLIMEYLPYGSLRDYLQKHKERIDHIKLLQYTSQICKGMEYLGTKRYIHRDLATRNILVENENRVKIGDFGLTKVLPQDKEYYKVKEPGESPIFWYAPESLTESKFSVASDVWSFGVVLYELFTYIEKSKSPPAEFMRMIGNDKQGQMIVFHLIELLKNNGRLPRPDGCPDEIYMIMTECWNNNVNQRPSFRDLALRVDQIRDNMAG
Chain of Fibroblast growth factor receptor 1 (Homo sapiens) (P11362 22-822 limits assumed): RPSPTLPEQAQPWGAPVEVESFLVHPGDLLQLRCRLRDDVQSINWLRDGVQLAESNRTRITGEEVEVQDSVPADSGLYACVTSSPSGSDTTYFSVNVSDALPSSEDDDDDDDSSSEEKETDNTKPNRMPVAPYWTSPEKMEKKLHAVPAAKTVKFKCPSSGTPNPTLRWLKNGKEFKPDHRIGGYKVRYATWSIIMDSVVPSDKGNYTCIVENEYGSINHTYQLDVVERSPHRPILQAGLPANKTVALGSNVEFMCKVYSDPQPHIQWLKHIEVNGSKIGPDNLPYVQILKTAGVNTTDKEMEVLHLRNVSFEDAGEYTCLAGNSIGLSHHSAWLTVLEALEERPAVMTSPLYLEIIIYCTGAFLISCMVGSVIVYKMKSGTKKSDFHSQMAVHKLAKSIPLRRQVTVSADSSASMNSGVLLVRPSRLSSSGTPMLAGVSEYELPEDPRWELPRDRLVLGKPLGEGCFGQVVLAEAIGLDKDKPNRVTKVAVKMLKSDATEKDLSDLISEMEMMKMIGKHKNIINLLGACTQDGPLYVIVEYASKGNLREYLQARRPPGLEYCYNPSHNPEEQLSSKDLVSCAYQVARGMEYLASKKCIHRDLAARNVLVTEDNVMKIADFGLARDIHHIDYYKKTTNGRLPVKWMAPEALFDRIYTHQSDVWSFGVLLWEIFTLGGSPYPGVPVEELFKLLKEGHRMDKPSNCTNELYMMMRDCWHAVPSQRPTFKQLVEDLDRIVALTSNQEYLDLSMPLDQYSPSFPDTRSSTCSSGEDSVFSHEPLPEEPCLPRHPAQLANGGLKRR
Chain of Macrophage colony-stimulating factor 1 receptor (Homo sapiens) (P07333 whole entry): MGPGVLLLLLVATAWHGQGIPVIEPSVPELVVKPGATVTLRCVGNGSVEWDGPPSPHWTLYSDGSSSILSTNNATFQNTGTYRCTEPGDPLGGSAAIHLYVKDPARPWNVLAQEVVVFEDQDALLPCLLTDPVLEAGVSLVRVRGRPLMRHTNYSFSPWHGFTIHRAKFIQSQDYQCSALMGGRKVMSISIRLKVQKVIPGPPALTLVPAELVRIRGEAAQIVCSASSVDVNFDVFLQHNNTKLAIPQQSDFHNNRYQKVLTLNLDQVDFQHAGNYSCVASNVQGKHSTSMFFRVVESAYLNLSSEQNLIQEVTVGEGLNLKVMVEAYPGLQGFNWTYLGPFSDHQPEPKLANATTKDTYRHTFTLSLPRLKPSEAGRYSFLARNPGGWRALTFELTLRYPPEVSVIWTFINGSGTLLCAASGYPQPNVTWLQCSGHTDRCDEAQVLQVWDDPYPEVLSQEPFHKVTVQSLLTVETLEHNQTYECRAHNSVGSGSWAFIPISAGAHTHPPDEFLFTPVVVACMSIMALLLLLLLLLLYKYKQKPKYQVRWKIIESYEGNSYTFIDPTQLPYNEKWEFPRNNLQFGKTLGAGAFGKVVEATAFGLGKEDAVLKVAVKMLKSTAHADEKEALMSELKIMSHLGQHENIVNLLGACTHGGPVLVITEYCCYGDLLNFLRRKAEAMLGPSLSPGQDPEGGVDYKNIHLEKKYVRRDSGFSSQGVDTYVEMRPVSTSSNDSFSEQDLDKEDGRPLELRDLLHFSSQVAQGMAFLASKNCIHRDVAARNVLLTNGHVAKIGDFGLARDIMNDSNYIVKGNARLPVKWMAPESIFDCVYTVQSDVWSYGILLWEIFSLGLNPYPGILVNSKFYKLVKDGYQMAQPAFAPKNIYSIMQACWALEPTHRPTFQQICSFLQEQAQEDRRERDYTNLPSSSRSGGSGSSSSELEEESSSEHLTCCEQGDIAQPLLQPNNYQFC

Take `O=C(Nc1ccc(Cl)c(Cl)c1)Nc1ccc(Oc2ccnc(-c3ncc(C(F)(F)F)[nH]3)c2)cc1Cl`: the IC50 – broadly, the concentration at which inhibition is half-maximal – is 1.77 µM in the assay with MDA-MB-231, 12.7 µM with BGC-823, 2.49 µM in the assay with SMMC-7721 and 0.0165 µM in [1].

Take `CNC(=O)c1cc(Oc2ccc(NC(=O)Nc3ccc(Cl)c(C(F)(F)F)c3)cc2)ccn1` [SORAFENIB]: the IC50 in the assay with MDA-MB-231 came out at 7.18 µM; in the assay on BGC-823, 10.9 µM; in the assay on SMMC-7721 it was 6.23 µM.

With `O=C(Nc1cccc(C(F)(F)F)c1)Nc1ccc(Oc2ccnc(-c3ncc(C(F)(F)F)[nH]3)c2)cc1Cl`, the IC50 with MDA-MB-231 came out at 14.2 µM; with BGC-823, 23.2 µM; with SMMC-7721, 9.72 µM; in assay [1], 0.0648 µM.

With `Cc1ccc(NC(=O)Nc2ccc(Oc3ccnc(-c4ncc(C(F)(F)F)[nH]4)c3)cc2Cl)cc1C(F)(F)F`, the IC50 in the assay on MDA-MB-231 was determined as 10.1 µM; with BGC-823, 33.4 µM; in the assay with SMMC-7721, 8.38 µM; in [1], 0.0467 µM.

With `O=C(Nc1ccc(Oc2ccnc(-c3ncc(C(F)(F)F)[nH]3)c2)cc1)Nc1ccc(Cl)c(Cl)c1`, the IC50 in the assay on MDA-MB-231 turned out to be 2.03 µM; in the assay with BGC-823, 10.7 µM; in the assay on SMMC-7721, 3.06 µM; in assay [1], 0.0131 µM.

On to `O=C(Nc1ccc(Oc2ccnc(-c3ncc(C(F)(F)F)[nH]3)c2)cc1)Nc1cc(C(F)(F)F)ccc1Cl`, for which the IC50 in the assay with MDA-MB-231 stood at 7.83 µM; in the assay with BGC-823, 18.4 µM; in the assay on SMMC-7721, 6.84 µM; in assay [1] it was 0.0759 µM.

On to `O=C(Nc1ccc(F)cc1)Nc1ccc(Oc2ccnc(-c3ncc(C(F)(F)F)[nH]3)c2)cc1`, for which the IC50 turned out to be 38.7 µM in the assay on MDA-MB-231, 23.7 µM in the assay on BGC-823, 36.2 µM with SMMC-7721 and 0.0949 µM in assay [1].

On to `O=C(Nc1ccc(Oc2ccnc(-c3ncc(C(F)(F)F)[nH]3)c2)cc1Cl)Nc1cc(C(F)(F)F)ccc1Cl`, for which the IC50 in the assay on MDA-MB-231 came out at 7.03 µM; in the assay with BGC-823 it was 14.2 µM; with SMMC-7721, 5.29 µM; in assay [1], 0.0359 µM.

On to `O=C(Nc1ccc(Oc2ccnc(-c3ncc(C(F)(F)F)[nH]3)c2)cc1)Nc1cccc(C(F)(F)F)c1`, for which the IC50 came to 10.7 µM in the assay with MDA-MB-231, 26.2 µM in the assay with BGC-823, 11.7 µM in the assay on SMMC-7721 and 0.0878 µM in assay [1].

As to `Cc1cccc(Cl)c1NC(=O)Nc1ccc(Oc2ccnc(-c3ncc(C(F)(F)F)[nH]3)c2)cc1`, the IC50 in the assay on MDA-MB-231 is 76.6 µM; in the assay on BGC-823, 84 µM; with SMMC-7721 it was 57.9 µM; in [1] it was 0.12 µM.

Regarding `COc1ccc(NC(=O)Nc2ccc(Oc3ccnc(-c4ncc(C(F)(F)F)[nH]4)c3)cc2)cc1`, the 50% inhibitory concentration (IC50) was 95.4 µM in the assay with MDA-MB-231, > 100 µM with BGC-823 and > 100 µM in the assay with SMMC-7721.

For the compound `O=C(Nc1ccc(Oc2ccnc(-c3ncc(C(F)(F)F)[nH]3)c2)cc1)Nc1ccc(F)c(Cl)c1`, the IC50 in the assay on MDA-MB-231 came to 11.3 µM; in the assay on BGC-823 it was 15.7 µM; in the assay on SMMC-7721 it was 9.69 µM; in [1] it was 0.0692 µM.

Consider `O=C(Nc1ccc(F)c(C(F)(F)F)c1)Nc1ccc(Oc2ccnc(-c3ncc(C(F)(F)F)[nH]3)c2)cc1Cl`, for which the IC50 came out at 8.21 µM in the assay on MDA-MB-231, 17.7 µM in the assay with BGC-823, 5.72 µM with SMMC-7721 and 0.0777 µM in assay [1].

In the case of `Cc1cc(NC(=O)Nc2ccc(Oc3ccnc(-c4ncc(C(F)(F)F)[nH]4)c3)cc2)no1`, the IC50 with MDA-MB-231 turned out to be 44.8 µM; in the assay with BGC-823 it was 97.7 µM; with SMMC-7721, 87.7 µM; in assay [1] it was 0.148 µM.

For the compound `O=C(Nc1ccc(Oc2ccnc(-c3ncc(C(F)(F)F)[nH]3)c2)cc1)Nc1ccc(Br)cc1F`, the IC50 is 25.4 µM in the assay on MDA-MB-231, 66.8 µM in the assay with BGC-823, 44.6 µM in the assay on SMMC-7721 and 0.0815 µM in assay [1].

With `O=C(Nc1ccc(Cl)c(C(F)(F)F)c1)Nc1ccc(Oc2ccnc(-c3ncc(C(F)(F)F)[nH]3)c2)cc1Cl`, the IC50 was 3.77 µM in the assay on MDA-MB-231, 11.1 µM in the assay on BGC-823, 6.52 µM in the assay with SMMC-7721 and 0.0221 µM in [1].

With `O=C(Nc1ccc(Oc2ccnc(-c3ncc(C(F)(F)F)[nH]3)c2)cc1)Nc1ccc2c(c1)OCO2`, the figures for the IC50 in the assay on MDA-MB-231, in the assay on BGC-823 and with SMMC-7721 were 63.2 µM, > 100 µM and 92.4 µM, respectively.

On to `O=C(Nc1ccc(Oc2ccnc(-c3ncc(C(F)(F)F)[nH]3)c2)cc1)Nc1ccc(Cl)c(C(F)(F)F)c1`, for which the IC50 was determined as 1.21 µM in the assay with MDA-MB-231, 13.2 µM in the assay on BGC-823, 1.38 µM in the assay on SMMC-7721 and 0.0106 µM in assay [1]. Besides, the inhibition (in general, the share of the control response that was lost under treatment) is 44.3% in assay [2]; 11.7% in assay [3]; 23.9% in [4]; 2.2% in assay [5]; 95.3% in assay [6]; 7.8% in [7]. In addition, the inhibition came to 17.7% in [8]; 50.8% in assay [9]; 0.4% in [10]; 20.2% in [11]; 5.6% in assay [12]; 0% in [13]. Also, the inhibition worked out at 0% in [14]; 4.9% in [15]; 1.3% in assay [16]; 8.7% in [17]; 3.5% in [18]; 20.4% in assay [19]. Also, the inhibition was 27.5% in assay [20] and 36.8% in [21].

As for `COc1cc(NC(=O)Nc2ccc(Oc3ccnc(-c4ncc(C(F)(F)F)[nH]4)c3)cc2Cl)cc(OC)c1OC`, the IC50 with MDA-MB-231, in the assay on BGC-823 and with SMMC-7721 was > 100 µM throughout.
